Key:
SNB-19 = assay: Anticancer activity against human SNB19 cells; format: functional; details: read-out: LC50 (the source's name)
Procedure, shortened: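 Tested by the NCI in its 60-human-tumour-cell-line panel. Dose-response curves were run, and GI₅₀ (50% growth inhibition), TGI (total growth inhibition) and LC₅₀ (50% cell killing) were read as interpolated concentrations where the curves cross those levels.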

HOP-92 = assay: Anticancer activity against human HOP92 cells; format: functional
Procedure, shortened: (§1)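 NCI 60-human-tumour-cell-line panel. Selected analogues were first run at one dose, then some were carried into multi-dose testing. GI50 (50% growth inhibition), TGI (total growth inhibition) and LC50 (50% cell kill) were read as values interpolated where the dose–response curves cross these levels.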

K562 = assay: Anticancer activity against human K562 cells; format: functional; procedure, shortened: as §1
OVCAR-8 = assay: Cytotoxicity against human OVCAR8 cells assessed as cellular growth at 10 uM; format: functional
Procedure, shortened: (§2)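 Single-dose screen run by the NCI across its 60-human-tumour-cell-line panel; growth recorded for each cell line.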

SK-MEL-28 = assay: Anticancer activity against human SK-MEL-28 cells; format: functional; procedure, shortened: as §1
UACC-62 = assay: Anticancer activity against human UACC62 cells; format: functional
UO-31 = assay: Anticancer activity against human UO31 cells; format: functional
Malme-3M = assay: Cytotoxicity against human MALME-3M cells assessed as cellular growth at 10 uM; format: functional; procedure, shortened: as §2
NCI-H23 = assay: Anticancer activity against human NCI-H23 cells; format: functional; procedure, shortened: as §1
MOLT-4 = assay: Cytotoxicity against human MOLT4 cells assessed as cellular growth at 10 uM; format: functional; procedure, shortened: as §2
MDA-MB-468 = assay: Anticancer activity against human MDA-MB-468 cells; format: functional; procedure, shortened: as §1
OVCAR-3 = assay: Anticancer activity against human OVCAR3 cells; format: functional; procedure, shortened: as §1
RXF 393 = assay: Anticancer activity against human RXF393 cells; format: functional; procedure, shortened: as §1
HOP-62 = assay: Anticancer activity against human HOP62 cells; format: functional; procedure, shortened: as §1
COLO 205 = assay: Anticancer activity against human COLO205 cells; format: functional; procedure, shortened: as §1
A549 [1] = assay: Cytotoxicity against human A549 cells assessed as cellular growth at 10 uM; format: functional; procedure, shortened: as §2
MCF7 = assay: Cytotoxicity against human MCF7 cells assessed as cellular growth at 10 uM; format: functional; procedure, shortened: as §2
OVCAR-5 [2] = assay: Anticancer activity against human OVCAR5 cells; format: functional; procedure, shortened: as §1
SF-295 [3] = assay: Anticancer activity against human SF295 cells; format: functional; procedure, shortened: as §1
A549 [4] = assay: Anticancer activity against human A549 cells; format: functional; procedure, shortened: as §1
SNB-75 [5] = assay: Anticancer activity against human SNB75 cells; format: functional; procedure, shortened: as §1
ACHN [6] = assay: Cytotoxicity against human ACHN cells assessed as cellular growth at 10 uM; format: functional; procedure, shortened: as §2
OVCAR-5 [7] = assay: Cytotoxicity against human OVCAR5 cells assessed as cellular growth at 10 uM; format: functional; procedure, shortened: as §2
UACC-257 = assay: Anticancer activity against human UACC257 cells; format: functional
MDA-MB-231 = assay: Anticancer activity against human MDA-MB-231 cells; format: functional; procedure, shortened: as §1
SW-620 = assay: Anticancer activity against human SW620 cells; format: functional
CCRF-CEM = assay: Cytotoxicity against human CCRF-CEM cells assessed as cellular growth at 10 uM; format: functional; procedure, shortened: as §2
CAKI-1 = assay: Anticancer activity against human Caki1 cells; format: functional; procedure, shortened: as §1
786-0 = assay: Anticancer activity against human 786-0 cells; format: functional; procedure, shortened: as §1
HCT-15 = assay: Anticancer activity against human HCT15 cells; format: functional; procedure, shortened: as §1
NCI/ADR-RES = assay: Anticancer activity against human NCI/ADR-RES cells; format: functional; procedure, shortened: as §1
SF-539 = assay: Cytotoxicity against human SF539 cells assessed as cellular growth at 10 uM; format: functional; procedure, shortened: as §2
SF-295 [8] = assay: Cytotoxicity against human SF295 cells assessed as cellular growth at 10 uM; format: functional; procedure, shortened: as §2
ACHN [9] = assay: Anticancer activity against human ACHN cells; format: functional; procedure, shortened: as §1
BT-549 = assay: Anticancer activity against human BT549 cells; format: functional; procedure, shortened: as §1
SK-MEL-5 = assay: Cytotoxicity against human SK-MEL-5 cells assessed as cellular growth at 10 uM; format: functional
EKVX [10] = assay: Anticancer activity against human EKVX cells; format: functional; procedure, shortened: as §1
M14 = assay: Anticancer activity against human M14 cells; format: functional; procedure, shortened: as §1
PC-3 = assay: Cytotoxicity against human PC3 cells after 48 hrs by SRB assay; format: functional, cell-based; details: PC-3, 48 h
Procedure, shortened: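 PC-3 cells grown in RPMI1640 with 10% FBS at 37 °C, 5% CO₂. Seeded in medium with 5% FBS; after 24 h, one plate fixed with 10% TCA as T₀. Compound or 0.1% DMSO vehicle added for 48 h, then TCA fixation and 0.4% SRB in 1% acetic acid. Dye solubilized in 10 mM Trizma base, absorbance read at 515 nm. IC50 is the concentration giving 50% reduction of the protein gain in controls.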

HL-60(TB) = assay: Cytotoxicity against human HL-60(TB) cells assessed as cellular growth at 10 uM; format: functional; procedure, shortened: as §2
SN12C = assay: Anticancer activity against human SN12C cells; format: functional; procedure, shortened: as §1
EKVX [11] = assay: Cytotoxicity against human EKVX cells assessed as cellular growth at 10 uM; format: functional; procedure, shortened: as §2
TK-10 = assay: Anticancer activity against human TK10 cells; format: functional
SNB-75 [12] = assay: Cytotoxicity against human SNB75 cells assessed as cellular growth at 10 uM; format: functional
U-251 = assay: Anticancer activity against human U251 cells; format: functional
[13] = read-out: LC50 (the source's name)

Structure (SMILES): Cc1ccc(C(=O)Nc2c(NC(=O)CN3CCN(C)CC3)ccc3c2C(=O)c2ccccc2C3=O)cc1
- CC50 (SNB-19): > 100 µM
- GI50 (HOP-92): 0.87 µM
- LC50 (concentration giving 50% cell kill) (HOP-92): > 100 µM
- TGI (HOP-92): 9.19 µM
- GI50 (K562): 2.09 µM
- Activity (OVCAR-8): 46.43%
- GI50 (SK-MEL-28): 1.87 µM
- GI50 (UACC-62): 2.52 µM
- CC50 (UACC-62; [13]): > 100 µM
- TGI (UO-31): > 100 µM
- CC50 (UO-31; [13]): > 100 µM
- Activity (Malme-3M): 10.84%
- GI50 (NCI-H23): > 100 µM
- LC50 (50% cell kill) (NCI-H23): > 100 µM
- TGI (NCI-H23): > 100 µM
- Activity (MOLT-4): 26.04%
- GI50 (MDA-MB-468): 2.58 µM
- TGI (MDA-MB-468): > 100 µM
- CC50 (MDA-MB-468; [13]): > 100 µM
- GI50 (OVCAR-3): 2.43 µM
- CC50 (OVCAR-3; [13]): > 100 µM
- TGI (RXF 393): > 100 µM
- CC50 (RXF 393; [13]): > 100 µM
- GI50 (HOP-62): > 100 µM
- LC50 (50% cell kill) (HOP-62): > 100 µM
- TGI (HOP-62): > 100 µM
- GI50 (COLO 205): 2.22 µM
- LC50 (COLO 205): > 100 µM
- TGI (COLO 205): 4.08 µM
- Activity (A549 [1]): 83.89%
- Activity (MCF7): 31.79%
- GI50 (OVCAR-5 [2]): > 100 µM
- TGI (OVCAR-5 [2]): > 100 µM
- CC50 (OVCAR-5 [2]; [13]): > 100 µM
- GI50 (SF-295 [3]): > 100 µM
- TGI (SF-295 [3]): > 100 µM
- CC50 (SF-295 [3]; [13]): > 100 µM
- TGI (A549 [4]): > 100 µM
- CC50 (A549 [4]; [13]): > 100 µM
- GI50 (SNB-75 [5]): > 100 µM
- TGI (SNB-75 [5]): > 100 µM
- CC50 (SNB-75 [5]; [13]): > 100 µM
- Activity (ACHN [6]): 49.87%
- Activity (OVCAR-5 [7]): 106.66%
- GI50 (UACC-257): 2.23 µM
- TGI (UACC-257): 5.81 µM
- CC50 (UACC-257; [13]): > 100 µM
- GI50 (MDA-MB-231): 3.3 µM
- TGI (MDA-MB-231): > 100 µM
- CC50 (MDA-MB-231; [13]): > 100 µM
- TGI (SW-620): > 100 µM
- CC50 (SW-620; [13]): > 100 µM
- Activity (CCRF-CEM): 61.06%
- TGI (CAKI-1): > 100 µM
- CC50 (CAKI-1; [13]): > 100 µM
- GI50 (786-0): 5.61 µM
- TGI (786-0): > 100 µM
- CC50 (786-0; [13]): > 100 µM
- GI50 (HCT-15): 3.36 µM
- LC50 (HCT-15): > 100 µM
- TGI (HCT-15): > 100 µM
- TGI (NCI/ADR-RES): > 100 µM
- CC50 (NCI/ADR-RES; [13]): > 100 µM
- Activity (SF-539): 62.68%
- Activity (SF-295 [8]): 89.86%
- TGI (ACHN [9]): > 100 µM
- CC50 (ACHN [9]; [13]): > 100 µM
- GI50 (BT-549): > 100 µM
- TGI (BT-549): > 100 µM
- CC50 (BT-549; [13]): > 100 µM
- Activity (SK-MEL-5): 41.3%
- TGI (EKVX [10]): > 100 µM
- CC50 (EKVX [10]; [13]): > 100 µM
- GI50 (M14): 2.22 µM
- TGI (M14): 4.65 µM
- IC50 (PC-3): 3.46 µM
- Activity (HL-60(TB)): -8.54%
- TGI (SN12C): > 100 µM
- CC50 (SN12C; [13]): > 100 µM
- Activity (EKVX [11]): 78.07%
- GI50 (TK-10): > 100 µM
- TGI (TK-10): > 100 µM
- CC50 (TK-10; [13]): > 100 µM
- Activity (SNB-75 [12]): 82.17%
- GI50 (U-251): 3.64 µM
- TGI (U-251): > 100 µM
- CC50 (U-251; [13]): > 100 µM

Structure (SMILES): Cc1ccc(C(=O)Nc2ccc3c(c2NC(=O)c2ccc(C)cc2)C(=O)c2ccccc2C3=O)cc1
- Activity (OVCAR-8): 85.43%
- Activity (Malme-3M): 127.16%
- Activity (MOLT-4): 89.63%
- Activity (A549 [1]): 90.46%
- Activity (MCF7): 71.71%
- Activity (ACHN [6]): 112.43%
- Activity (OVCAR-5 [7]): 110.18%
- Activity (CCRF-CEM): 79.02%
- Activity (SF-539): 97.26%
- Activity (SF-295 [8]): 110.81%
- Activity (SK-MEL-5): 94.04%
- IC50 (PC-3): 3.16 µM
- Activity (HL-60(TB)): 73.11%
- Activity (SNB-75 [12]): 102.26%

From ChEMBL document CHEMBL1926565, “Synthesis, antiproliferative activities and telomerase inhibition evaluation of novel asymmetrical 1,2-disubstituted amidoanthraquinone derivatives” (Eur J Med Chem, 2012)
